High-throughput results (PubChem)
SENP6 block – SENP6 protease inhibitors, primary screen, biochemical, luminescence, uHTS; inhibition, % at 10 µM; Recombinant SENP6 catalytic domain, aminoluciferin luminescence; Sentrin-specific protease 6 (Homo sapiens), Q9GZR1; hit rate 1.8% among 330,000;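 active = inhibition above about 50% at the single tested dose, limit read from the data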
SENP1 inh – human SENP1 catalytic domain inhibitors, primary screen, biochemical, FRET, uHTS; inhibition, % at 10 µM; hit rate 0.21% among 360,000; AID 624204, 2012; recombinant SENP1 catalytic domain, CyPet-SUMO1-YPet FRET cleavage; Sentrin-specific protease 1 (Homo sapiens), Q9P0U3;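 active = inhibition at least 30% at 10 µM, raw YFP signal under a set limit, fluorescence ratio 0.5 to 1.5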
Target sequence (Q9P0U3 419-644 limits assumed): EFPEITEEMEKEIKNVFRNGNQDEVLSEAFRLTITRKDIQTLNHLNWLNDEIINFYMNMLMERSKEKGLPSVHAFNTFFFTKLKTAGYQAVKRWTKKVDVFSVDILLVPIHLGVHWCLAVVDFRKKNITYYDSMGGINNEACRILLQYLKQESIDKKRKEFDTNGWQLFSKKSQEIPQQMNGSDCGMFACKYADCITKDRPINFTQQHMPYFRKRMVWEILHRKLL
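Test system: hSENP1 catalytic domain, recombinant; Amount: 20 pM final SENP1 enzyme; Medium: Tris pH 8 buffer plus EDTA, NaCl, BME, BSA, NP40, catalase; Schedule: 50 min enzyme reaction, room temperature, light-protected; Technique: FRET fluorescence in CFP and YFP emission channels; Controls: no-enzyme wells low, DMSO-plus-enzyme wells high control.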
SENP8 block-1 – SENP8 protease inhibitors, primary screen, biochemical, luminescence | Sentrin-specific protease 8 (Homo sapiens), Q96LD8 | inhibition, % at 10 µM | hit rate 1.2% among 330,000 | purified SENP8, Z-RLRGG-aminoluciferin cleavage | AID 2540, 2010; in the data active = inhibition above about 50%
SENP8 block-2 – human SENP8 protease inhibitors, primary screen, biochemical, fluorescence, Nedd8 protein substrate, uHTS; Sentrin-specific protease 8 (Homo sapiens), Q96LD8; recombinant SENP8; inhibition, % at 20 µM; hit rate 0.64% among 360,000; AID 602440, 2012; in the data active = inhibition mostly above about 40%, no sharp cut-off; inactive = mostly below about 27%
SENP7 inh – SENP7 protease inhibitors, primary screen, biochemical, luminescence, uHTS. Sentrin-specific protease 7 (Homo sapiens), Q9BQF6. recombinant SENP7, Z-RLRGG-aminoluciferin luminescence, 40 min. inhibition, % at 5 µM. hit rate 1.5% among 330,000. AID 434973, 2010;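 active = inhibition above about 50% at the single test dose, limit read from the data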
Target sequence (Q9BQF6 706-1050 limits assumed): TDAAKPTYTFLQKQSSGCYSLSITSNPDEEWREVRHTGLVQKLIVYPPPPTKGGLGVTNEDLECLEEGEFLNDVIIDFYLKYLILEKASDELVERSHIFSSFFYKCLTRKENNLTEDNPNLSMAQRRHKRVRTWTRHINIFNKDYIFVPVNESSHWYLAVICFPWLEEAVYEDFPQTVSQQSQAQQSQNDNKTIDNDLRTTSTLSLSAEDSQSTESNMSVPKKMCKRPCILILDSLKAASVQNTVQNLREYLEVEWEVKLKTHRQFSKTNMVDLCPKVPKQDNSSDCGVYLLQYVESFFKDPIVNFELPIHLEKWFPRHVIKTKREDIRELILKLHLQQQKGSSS
SENP8 conf – human SENP8 protease inhibitors, confirmation, biochemical, Nedd8 protein substrate, single concentration. shares compounds with SENP8 block-2. purified SENP8, Nedd8-AMC/pro-Nedd8 cleavage fluorescence, 30 min. inhibition, % at 25 µM. hit rate 15% among 1,400. AID 624319, 2012; in the data active = inhibition mostly above about 39%, no sharp cut-off; inactive = mostly below about 34%
A number is an active result. This is a sample that favours compounds with a hit; in the whole collection about 2.5% have one here.

What do the screens show for `CN(C)Cc1c(C(=O)N/N=C/CCc2ccccc2)nnn1-c1nonc1N`?
SENP6 block: inactive; SENP1 inh: inactive; SENP8 block-1: inactive; SENP8 block-2: inactive; SENP7 inh: inactive

How did Cc1ccc(S(=O)(=O)N(CC(=O)c2ccc(Cl)cc2)C(=O)N2CCN(C)CC2)cc1 do in these assays?
SENP6 block: inactive; SENP1 inh: inactive; SENP8 block-1: inactive; SENP8 block-2: inactive; SENP7 inh: inactive

What do the screens show for `CCN(CC)C(=O)Cc1ccccc1`?
SENP6 block: inactive; SENP1 inh: inactive; SENP8 block-1: inactive; SENP8 block-2: 42; SENP7 inh: inactive; SENP8 conf: inactive

Results for O=C(CN1CCN(c2ccc(F)cc2)CC1)Nc1ccc(S(=O)(=O)N2CCOCC2)cc1 ?
SENP6 block: inactive; SENP1 inh: inactive; SENP8 block-1: inactive; SENP8 block-2: inactive; SENP7 inh: inactive

How did CC(C)=CCc1c2c(c3occ(-c4ccc(O)cc4)c(=O)c3c1O)C=CC(C)(C)O2 do in these assays?
SENP6 block: inactive; SENP1 inh: inactive; SENP8 block-1: inactive; SENP8 block-2: 43; SENP7 inh: inactive; SENP8 conf: inactive

How did Cc1[nH][nH]c(=O)c1C(c1ccc(-c2ccc(F)cc2)o1)c1c(C)[nH][nH]c1=O do in these assays?
SENP6 block: inactive; SENP1 inh: inactive; SENP8 block-1: inactive; SENP8 block-2: 75; SENP7 inh: inactive; SENP8 conf: 72

What do the screens show for `C/C(=C\C(=O)c1ccccc1)Nc1ccc(O)cc1`?
SENP6 block: inactive; SENP1 inh: inactive; SENP8 block-1: inactive; SENP8 block-2: 84; SENP7 inh: inactive; SENP8 conf: inactive

Results for Cc1cc2c(N)cccc2nn1 ?
SENP6 block: 91; SENP1 inh: inactive; SENP8 block-1: 95; SENP8 block-2: 114; SENP7 inh: inactive; SENP8 conf: 45

How did COCc1nc2ccccc2n1CCc1ccccc1 do in these assays?
SENP6 block: inactive; SENP1 inh: inactive; SENP8 block-1: inactive; SENP8 block-2: inactive; SENP7 inh: inactive

How did Cc1cc(C)n(-c2cc(N3CCN(C(=O)c4ccccc4C)CC3)ccc2[N+](=O)[O-])n1 do in these assays?
SENP6 block: inactive; SENP1 inh: inactive; SENP8 block-1: inactive; SENP8 block-2: 53; SENP7 inh: inactive; SENP8 conf: inactive

Results for COC(=O)C1=C(C)N(C2CCCCC2)C(=O)C1 ?
SENP6 block: inactive; SENP1 inh: inactive; SENP8 block-1: inactive; SENP8 block-2: 42; SENP7 inh: inactive; SENP8 conf: inactive

What do the screens show for `N#C/C(=C\c1ccc(F)cc1F)S(=O)(=O)c1ccccn1`?
SENP6 block: inactive; SENP1 inh: inactive; SENP8 block-1: inactive; SENP8 block-2: inactive; SENP7 inh: inactive

How did O=C1C(c2ccc(F)cc2)N(Cc2ccc3c(c2)OCO3)C(=O)CN1C1CCCCCC1 (centres undefined) do in these assays?
SENP6 block: inactive; SENP1 inh: inactive; SENP8 block-1: inactive; SENP8 block-2: inactive; SENP7 inh: inactive

Results for CCOC(=O)/C(=N\Nc1ccccc1Cl)N(C)C1CCCCC1 ?
SENP6 block: inactive; SENP1 inh: inactive; SENP8 block-1: inactive; SENP8 block-2: inactive; SENP7 inh: inactive

Results for CCC1(c2ccc(C)cc2)NC(=O)N(C(C)C(=O)Nc2ccc(N3CCOCC3)cc2)C1=O (centres undefined) ?
SENP6 block: inactive; SENP1 inh: inactive; SENP8 block-1: inactive; SENP8 block-2: inactive; SENP7 inh: inactive

How did CCc1nc2c(OCCn3cccc3)cccn2c1N(C=O)Cc1ccccc1 do in these assays?
SENP1 inh: inactive; SENP8 block-2: inactive

What do the screens show for `Cc1cccc(NC(=S)NNC(=O)c2ccccc2OC(F)F)c1`?
SENP6 block: inactive; SENP1 inh: inactive; SENP8 block-1: inactive; SENP8 block-2: inactive; SENP7 inh: inactive

How did COc1ccc(CCN(C)c2ccc(S(=O)(=O)N3CCCC3)cc2[N+](=O)[O-])cc1OC do in these assays?
SENP6 block: inactive; SENP1 inh: inactive; SENP8 block-1: inactive; SENP8 block-2: 43; SENP7 inh: inactive; SENP8 conf: inactive

What do the screens show for `Nc1sccc1C(=O)NCCN1CCOCC1`?
SENP1 inh: inactive; SENP8 block-2: inactive

Results for C[C@@H]1CNC(=O)c2c(C(=O)N[C@@H](Cc3c[nH]c4ccccc34)C(=O)OC(C)(C)C)ncn21 ?
SENP1 inh: inactive; SENP8 block-2: inactive

Results for Cc1ccc(C=Nc2ccc(N(C)C)cc2)o1 ?
SENP6 block: inactive; SENP1 inh: inactive; SENP8 block-1: inactive; SENP8 block-2: 45; SENP7 inh: inactive; SENP8 conf: inactive

What do the screens show for `CCOC(=O)c1nn(-c2ccccc2C)c(=O)c2c(N)scc12`?
SENP6 block: inactive; SENP1 inh: inactive; SENP8 block-1: inactive; SENP8 block-2: 47; SENP7 inh: inactive; SENP8 conf: inactive

Results for Cc1cc(C)n(-c2cc(N3CCN(S(=O)(=O)c4ccc(C)c(C)c4)CC3)ccc2[N+](=O)[O-])n1 ?
SENP6 block: inactive; SENP1 inh: inactive; SENP8 block-1: inactive; SENP8 block-2: 44; SENP7 inh: inactive; SENP8 conf: inactive

What do the screens show for `Cc1ccc(-c2nnc(CCC(=O)NCC3C4CC5CC(C4)CC3C5)o2)s1` (centres undefined)?
SENP6 block: inactive; SENP1 inh: inactive; SENP8 block-1: inactive; SENP8 block-2: inactive; SENP7 inh: inactive

What do the screens show for `Cc1cc(C)cc(OCC(=O)Nc2ccc(N3CCCCC3)cc2)c1`?
SENP6 block: inactive; SENP1 inh: inactive; SENP8 block-1: inactive; SENP8 block-2: inactive; SENP7 inh: inactive

What do the screens show for `C[N+]1(C)CCC(=C2c3ccccc3CC(=O)c3sccc32)CC1`?
SENP6 block: inactive; SENP1 inh: inactive; SENP8 block-1: inactive; SENP8 block-2: 75; SENP7 inh: inactive; SENP8 conf: 56

How did COc1cccc2nc3cc(C)c(C)cc3nc12 do in these assays?
SENP6 block: 91; SENP1 inh: inactive; SENP8 block-1: 95; SENP8 block-2: 42; SENP7 inh: 97; SENP8 conf: 78

How did O=C(COc1ccccc1)N1CCN(C(=O)c2cccc(F)c2)CC1 do in these assays?
SENP6 block: inactive; SENP1 inh: inactive; SENP8 block-1: inactive; SENP8 block-2: 41; SENP7 inh: inactive; SENP8 conf: inactive

How did O=C(NCC1COCCO1)c1ccc2nc(Cc3cccc(Cl)c3)oc2c1 (centres undefined) do in these assays?
SENP6 block: inactive; SENP1 inh: inactive; SENP8 block-1: inactive; SENP8 block-2: inactive; SENP7 inh: inactive

How did CCC(CC)C(=O)N(C)c1c(C)nc2c(OCC=C(C)C)cccn12 do in these assays?
SENP1 inh: inactive; SENP8 block-2: 40; SENP8 conf: inactive
